Experimental data taken from ChEMBL document CHEMBL1955832, “Facile synthesis, characterization and pharmacological activities of 3,6-disubstituted 1,2,4-triazolo[3,4-b][1,3,4]thiadiazoles and 5,6-dihydro-3,6-disubstituted-1,2,4-triazolo[3,4-b][1,3,4]thiadiazoles” (2012).
Converted amounts (≈) assume the structure as drawn. The source made the active and inactive calls. The calls are words filed in the database; no cut-off is given here.

Key:
Mus musculus [1] = test: Analgesic activity Wistar albino mouse assessed as tail withdrawal latency time at 100 mg/kg, po administered by intragastric tube after 180 mins (reference value: 1.363 +/- 0.1297 sec); format: functional
[2] = system: Trichophyton mentagrophytes; test: Antifungal activity against recultured Trichophyton mentagrophytes by serial plate dilution method; format: functional
Aspergillus fumigatus [3] = test: Antifungal activity against Aspergillus fumigatus NCIM 902 by serial plate dilution method; format: functional
Talaromyces marneffei [4] = test: Antifungal activity against recultured Penicillium marneffei by serial plate dilution method; format: functional
Pseudomonas aeruginosa [5] = test: Antibacterial activity against Pseudomonas aeruginosa ATTC 27853 at MIC after 3 to 4 days by disc diffusion method; format: functional
Outline: (§1)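 Agar well diffusion: seeded agar plates dried 1 h at 37 °C, wells punched and filled with test compound at MIC level in DMSO; DMSO solvent control. Plates in triplicate, kept at 37 °C for 3–4 days; zone of inhibition read.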

Aspergillus flavus [6] = test: Antifungal activity against Aspergillus flavus NCIM 524 by serial plate dilution method; format: functional
Aspergillus fumigatus [7] = test: Antifungal activity against Aspergillus fumigatus NCIM 902 at MIC after 3 to 4 days; format: functional
Staphylococcus aureus [8] = test: Antibacterial activity against Staphylococcus aureus ATTC 25923 at MIC after 3 to 4 days by disc diffusion method; format: functional; outline: as §1
Escherichia coli [9] = test: Antibacterial activity against Escherichia coli ATTC 25922 at MIC after 3 to 4 days by disc diffusion method; format: functional; outline: as §1
[10] = system: Trichophyton mentagrophytes; test: Antifungal activity against recultured Trichophyton mentagrophytes at MIC after 3 to 4 days; format: functional
Mus musculus [11] = test: Analgesic activity Wistar albino mouse assessed as tail withdrawal latency time at 100 mg/kg, po administered by intragastric tube after 60 mins (reference value: 1.363 +/- 0.1297 sec); format: functional
Klebsiella pneumoniae [12] = test: Antibacterial activity against recultured Klebsiella pneumoniae at MIC after 3 to 4 days by disc diffusion method; format: functional; outline: as §1
Escherichia coli [13] = test: Antibacterial activity against Escherichia coli ATTC 25922 after 16 to 18 hrs by serial dilution method; format: functional
Outline: (§2)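 Serial drug dilutions in Mueller-Hinton broth adjusted to pH 5.0 with phosphate buffer, inoculated with standardized bacterial suspension, incubated 16–18 h at 37 °C; MIC taken as lowest concentration without conspicuous growth.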

Klebsiella pneumoniae [14] = test: Antibacterial activity against recultured Klebsiella pneumoniae after 16 to 18 hrs by serial dilution method; format: functional; outline: as §2
Mus musculus [15] = test: Analgesic activity Wistar albino mouse assessed as tail withdrawal latency time at 100 mg/kg, po administered by intragastric tube after 120 mins (reference value: 1.363 +/- 0.1297 sec); format: functional
Staphylococcus aureus [16] = test: Antibacterial activity against Staphylococcus aureus ATTC 25923 after 16 to 18 hrs by serial dilution method; format: functional; outline: as §2
Aspergillus flavus [17] = test: Antifungal activity against Aspergillus flavus NCIM 524 at MIC after 3 to 4 days; format: functional
Pseudomonas aeruginosa [18] = test: Antibacterial activity against Pseudomonas aeruginosa ATTC 27853 after 16 to 18 hrs by serial dilution method; format: functional; outline: as §2
Rattus norvegicus = test: Antiinflammatory activity rat assessed as reduction of carrageenan-induced paw oedema at 100 mg/kg, po administered 30 mins before carrageenan challenge measured after 60 to 180 mins; format: functional, organism-based; design: dose 100 mg/kg
Outline: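 Rats randomly assigned, 100 mg/kg orally as suspension in 1% carboxymethyl cellulose, 30 min before carrageenan injected into right hind paw. Paw thickness measured with vernier callipers at 60, 120 and 180 min. Diclofenac reference; mean ± SEM, n = 6, vs vehicle control.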

Talaromyces marneffei [19] = test: Antifungal activity against recultured Penicillium marneffei at MIC after 3 to 4 days; format: functional
[20] = system: Radical scavenging activity; test: Antioxidant activity of the compound assessed as DPPH radical scavenging activity at 400 ug/ml after 20 mins; format: functional
Outline: (§3)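 Compound dissolved in methylene dichloride at the stated concentration, mixed with 4 mL 0.1 mM methanolic DPPH, held 20 min at ambient temperature; absorbance read at 517 nm. Scavenging % = (A_DPPH − A_test)/A_DPPH × 100. Triplicate; ascorbic acid positive control.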

[21] = system: Radical scavenging activity; test: Antioxidant activity of the compound assessed as DPPH radical scavenging activity at 200 ug/ml after 20 mins; format: functional; outline: as §3
[22] = system: Radical scavenging activity; test: Antioxidant activity of the compound assessed as DPPH radical scavenging activity at 800 ug/ml after 20 mins; format: functional; outline: as §3

Structure (SMILES) | Time (Mus musculus [1]) [s] | MIC [2] [µM] | MIC (Aspergillus fumigatus [3]) [µM] | MIC (Talaromyces marneffei [4]) [µM] | diameter of the inhibition zone (DIZ) (Pseudomonas aeruginosa [5]) [mm] | MIC (Aspergillus flavus [6]) [µM] | diameter of the inhibition zone (DIZ) (Aspergillus fumigatus [7]) [mm] | diameter of the inhibition zone (DIZ) (Staphylococcus aureus [8]) [mm] | diameter of the inhibition zone (DIZ) (Escherichia coli [9]) [mm] | diameter of the inhibition zone (DIZ) [10] [mm] | Time (Mus musculus [11]) [s] | diameter of the inhibition zone (DIZ) (Klebsiella pneumoniae [12]) [mm] | MIC (Escherichia coli [13]) [µM] | MIC (Klebsiella pneumoniae [14]) [µM] | Time (Mus musculus [15]) [s] | MIC (Staphylococcus aureus [16]) [µM] | diameter of the inhibition zone (DIZ) (Aspergillus flavus [17]) [mm] | MIC (Pseudomonas aeruginosa [18]) [µM] | Activity (Rattus norvegicus) | diameter of the inhibition zone (DIZ) (Talaromyces marneffei [19]) [mm] | further results
COc1ccc(-c2nn3c(-c4cc(OC)ccc4Br)nnc3s2)cc1 | 2.44 | 15 (≈ 6.25 µg/mL) | 15 (≈ 6.25 µg/mL) | 29.9 (≈ 12.5 µg/mL) | 16 | 29.9 (≈ 12.5 µg/mL) | 16 | 16 | 16 | 16 | 2.379 | 16 | 15 (≈ 6.25 µg/mL) | 15 (≈ 6.25 µg/mL) | 2.674 | 15 (≈ 6.25 µg/mL) | 11 | 15 (≈ 6.25 µg/mL) | Active | 11 | 
COc1ccc(Br)c(-c2nnc3n2NC(c2ccc(C)cc2)S3)c1 (stereo unspecified) | 2.438 | 31 (≈ 12.5 µg/mL) | 15.5 (≈ 6.25 µg/mL) | 31 (≈ 12.5 µg/mL) | 16 | 15.5 (≈ 6.25 µg/mL) | 16 | 11 | 16 | 11 | 2.403 | 16 | 15.5 (≈ 6.25 µg/mL) | 15.5 (≈ 6.25 µg/mL) | 2.643 | 31 (≈ 12.5 µg/mL) | 16 | 15.5 (≈ 6.25 µg/mL) | Active | 11 | 
COc1ccc(Br)c(-c2nnc3n2NC(c2cccc(Cl)c2)S3)c1 (stereo unspecified) | 2.235 | 29.5 (≈ 12.5 µg/mL) | 29.5 (≈ 12.5 µg/mL) | 29.5 (≈ 12.5 µg/mL) | 11 | 29.5 (≈ 12.5 µg/mL) | 11 | 11 | 11 | 11 | 3.546 | 11 | 29.5 (≈ 12.5 µg/mL) | 29.5 (≈ 12.5 µg/mL) | 3.623 | 29.5 (≈ 12.5 µg/mL) | 11 | 29.5 (≈ 12.5 µg/mL) | Active | 11 | inhibition [20]: 44.7%; inhibition [21]: 35.9%; inhibition [22]: 62.5%
COc1ccc(Br)c(-c2nnc3sc(-c4cc(Cl)cc(Cl)c4)nn23)c1 | 2.388 | 13.7 (≈ 6.25 µg/mL) | 13.7 (≈ 6.25 µg/mL) | 13.7 (≈ 6.25 µg/mL) | 16 | 27.4 (≈ 12.5 µg/mL) | 16 | 11 | 16 | 16 | 3.421 | 16 | 13.7 (≈ 6.25 µg/mL) | 13.7 (≈ 6.25 µg/mL) | 3.075 | 27.4 (≈ 12.5 µg/mL) | 11 | 13.7 (≈ 6.25 µg/mL) | Active | 16 | inhibition [20]: 54.3%; inhibition [21]: 49.8%; inhibition [22]: 66.8%
COc1ccc(C2Nn3c(nnc3-c3cc(OC)ccc3Br)S2)c(OC)c1 (stereo unspecified) | 2.492 | 27.8 (≈ 12.5 µg/mL) | 27.8 (≈ 12.5 µg/mL) | 13.9 (≈ 6.25 µg/mL) | 16 | 27.8 (≈ 12.5 µg/mL) | 11 | 11 | 16 | 11 | 2.39 | 16 | 13.9 (≈ 6.25 µg/mL) | 13.9 (≈ 6.25 µg/mL) | 2.642 | 27.8 (≈ 12.5 µg/mL) | 11 | 13.9 (≈ 6.25 µg/mL) | Active | 16 | 
COc1ccc(Br)c(-c2nnc3n2NC(c2ccccc2Cl)S3)c1 (stereo unspecified) | 2.938 | 29.5 (≈ 12.5 µg/mL) | 14.8 (≈ 6.25 µg/mL) | 29.5 (≈ 12.5 µg/mL) | 11 | 14.8 (≈ 6.25 µg/mL) | 16 | 16 | 11 | 11 | 3.6 | 11 | 29.5 (≈ 12.5 µg/mL) | 29.5 (≈ 12.5 µg/mL) | 3.25 | 14.8 (≈ 6.25 µg/mL) | 16 | 29.5 (≈ 12.5 µg/mL) | Active | 11 | inhibition [20]: 51.8%; inhibition [21]: 48%; inhibition [22]: 62.7%
O=C1O[C@H]([C@@H](O)CO)C(O)=C1O |  |  |  |  |  |  |  |  |  |  |  |  |  |  |  |  |  |  |  |  | inhibition [20]: 95%; inhibition [21]: 87.6%; inhibition [22]: 96%
COc1ccc(Br)c(-c2nnc3sc(-c4ccc(C)cc4)nn23)c1 | 2.47 | 15.8 (≈ 6.32 µg/mL) | 31.1 (≈ 12.5 µg/mL) | 31.1 (≈ 12.5 µg/mL) | 11 | 31.1 (≈ 12.5 µg/mL) | 11 | 16 | 16 | 16 | 2.384 | 16 | 15.8 (≈ 6.32 µg/mL) | 15.8 (≈ 6.32 µg/mL) | 2.681 | 15.8 (≈ 6.32 µg/mL) | 11 | 31.1 (≈ 12.5 µg/mL) | Active | 11 | 
COc1ccc(Br)c(-c2nnc3n2NC(c2ccccc2OC)S3)c1 (stereo unspecified) | 2.501 | 14.9 (≈ 6.25 µg/mL) | 14.9 (≈ 6.25 µg/mL) | 29.9 (≈ 12.5 µg/mL) | 11 | 14.9 (≈ 6.25 µg/mL) | 16 | 11 | 16 | 16 | 2.387 | 11 | 14.9 (≈ 6.25 µg/mL) | 29.8 (≈ 12.5 µg/mL) | 2.652 | 29.8 (≈ 12.5 µg/mL) | 16 | 29.8 (≈ 12.5 µg/mL) | Active | 11 | 
COc1ccc(Br)c(-c2nnc3sc(-c4ccc(I)cc4I)nn23)c1 | 2.225 | 19.6 (≈ 12.5 µg/mL) | 19.6 (≈ 12.5 µg/mL) | 19.6 (≈ 12.5 µg/mL) | 11 | 19.6 (≈ 12.5 µg/mL) | 11 | 11 | 11 | 11 | 2.038 | 11 | 19.6 (≈ 12.5 µg/mL) | 19.6 (≈ 12.5 µg/mL) | 2.088 | 19.6 (≈ 12.5 µg/mL) | 11 | 19.6 (≈ 12.5 µg/mL) |  | 11 | 
COc1ccc(Br)c(-c2nnc3sc(-c4ccc(C)cc4O)nn23)c1 | 3.121 | 15 (≈ 6.25 µg/mL) | 15 (≈ 6.25 µg/mL) | 29.9 (≈ 12.5 µg/mL) | 16 | 15 (≈ 6.25 µg/mL) | 16 | 11 | 16 | 16 | 2.388 | 16 | 15 (≈ 6.25 µg/mL) | 15 (≈ 6.25 µg/mL) | 3.321 | 29.9 (≈ 12.5 µg/mL) | 16 | 15 (≈ 6.25 µg/mL) | Active | 11 | 
